Measurements gathered from unrelated publications.
Protocols differ between the studies behind these lines.
Target: Serine/threonine-protein kinase Chk1 (CHEK1, Homo sapiens, UniProt O14757)
Sequence (O14757 1-476, as in one of the studies): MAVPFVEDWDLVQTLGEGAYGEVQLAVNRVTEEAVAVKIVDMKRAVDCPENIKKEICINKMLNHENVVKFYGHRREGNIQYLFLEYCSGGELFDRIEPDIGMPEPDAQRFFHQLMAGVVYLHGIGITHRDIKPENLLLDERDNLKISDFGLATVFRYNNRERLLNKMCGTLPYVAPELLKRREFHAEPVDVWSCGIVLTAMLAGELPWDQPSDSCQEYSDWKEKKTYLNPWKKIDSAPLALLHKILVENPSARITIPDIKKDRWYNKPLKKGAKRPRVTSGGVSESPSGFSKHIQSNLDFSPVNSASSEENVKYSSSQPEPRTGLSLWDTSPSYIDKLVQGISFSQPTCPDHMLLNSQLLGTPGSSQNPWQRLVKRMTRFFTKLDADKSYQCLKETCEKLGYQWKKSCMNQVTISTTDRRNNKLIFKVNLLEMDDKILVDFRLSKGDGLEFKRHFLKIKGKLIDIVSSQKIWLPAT

| Structure (SMILES) | test | setting | remaining binding [%] |
| --- | --- | --- | --- |
| C[C@@H]1CCN(c2nccc(-c3cnn4ncccc34)n2)C1 | binding | 1 µM | 100 |
| CNC(=O)[C@@H]1CC[C@@H](n2c(-c3ccc4cnccc4c3)nc3ccc(C(=O)NCc4cccc(C(N)=O)c4)cc32)C1 | binding, competition with immobilised ligand | 1 µM | 100 |
| FC(F)(F)Oc1cccc(-c2cnc3ccc(-c4ccncc4)nn23)c1 | cell-free assay, competition with immobilised ligand | 5 µM | 100 |
| CN(c1nccc(-c2cnn3ncccc23)n1)C1CC1 | binding | 1 µM | 78 |
| CC(=O)N1CCC(c2ccc(C(=O)NC(=N)N)cc2C(F)(F)F)CC1 | cell-free assay, competition with immobilised ligand | 1 µM | 95 |
| N[C@H]1CCN(c2nccc(-c3cnn4ncccc34)n2)C1 | binding | 1 µM | 100 |
| c1cncc(-c2cccc(Nc3nccc(NC4CCCCC4)n3)c2)c1 | binding, competition with immobilised ligand | 10 µM | 94 |
| CN(C)c1nccc(-c2cnn3ncccc23)n1 | binding | 1 µM | 100 |
| N#Cc1ccc(Nc2ccc3[nH]c(=O)[nH]c3c2)c(Cl)c1 | cell-free assay, competition with immobilised ligand | 1 µM | 98 |
| O=C(c1ccc(Nc2ncc(Cl)c(-c3cc4ccccc4s3)n2)cc1)N1CCC(N2CCCC2)CC1 | binding, competition with immobilised ligand | 1 µM | 54 |
| C[C@@H]1CN(c2ccc3ncc(-c4ccc5[nH]nc(C6CC6)c5c4)n3n2)C[C@H](C)O1 | binding, competition with immobilised ligand | 50 nM | 91 |
| O=C(Nc1c[nH]nc1C(=O)NC1CCNCC1)c1cc(F)cc(F)c1 | binding, competition with immobilised ligand | 1 µM | 100 |
| c1cnn2ncc(-c3ccnc(N4CCC45COC5)n3)c2c1 | binding | 1 µM | 89 |
| CC(=O)c1c(NS(C)(=O)=O)c2cc(-c3ccc(Cl)cc3)c(-c3ccc(Cl)cc3Cl)nc2n(C)c1=O | cell-free assay, competition with immobilised ligand | 1 µM | 100 |
| CN(C)c1ncc(F)c(-c2cnn3ncccc23)n1 | binding | 1 µM | 87 |
| O=C(NCCCN1CCOCC1)c1ccc(Nc2nccc(-c3cc4ccccc4s3)n2)cc1 | binding, competition with immobilised ligand | 1 µM | 100 |
| Cc1nc(C2CCN(C(=O)c3ccc(OC(F)(F)F)cc3N)CC2)c2ncc(N3CCN(C)CC3)cc2n1 | cell-free assay, competition with immobilised ligand | 1 µM | 100 |
| Cc1cnc(Nc2ccc(C(=O)N3CCC(N4CCCC4)CC3)cc2)nc1-c1cc2ccccc2s1 | binding, competition with immobilised ligand | 1 µM | 33 |
| FC(F)(F)c1ccc2c(c1)nc(-c1cccnc1)n2C1CC1 | cell-free assay, competition with immobilised ligand | 1 µM | 100 |
| COc1ncc2cc3ccccc3nc2c1C#N | cell-free assay, competition with immobilised ligand | 5 µM | 100 |
| CCCCN(CCCC)C(=O)CN1C[C@H](c2cc(OC)c3c(c2)OCO3)[C@@H](C(=O)O)[C@@H]1CC(C)(C)CCC | cell-free assay, competition with immobilised ligand | 1 µM | 100 |
| COc1cnc(Nc2cccc(S(N)(=O)=O)c2)nc1N1CCN(c2ccccc2)CC1 | binding, competition with immobilised ligand | 1 µM | 100 |
| CN(CCCC(F)(F)F)c1nccc(-c2cnn3ncccc23)n1 | binding | 1 µM | 100 |
| CNC(=O)c1ccc(Nc2ncc(C(F)(F)F)c(NCc3nccnc3N(C)S(C)(=O)=O)n2)cc1 | cell-free assay, competition with immobilised ligand | 0.1 µM | 100 |
